Data published in ChEMBL document CHEMBL1138619, “Autotaxin structure-activity relationships revealed through lysophosphatidylcholine analogs” (Bioorg Med Chem, 2009).

Experiments:
Type in all cases: cell-based
Design in all cases: scale not given: the % may be the effect or the level left
Autotaxin (Homo sapiens) [1] = target: Autotaxin (Homo sapiens) (UniProt Q13822); test: Activity of human autotaxin in human […] cells assessed as effect on enzyme-mediated of FS3 hydrolysis at 0.1 uM
Procedure, shortened: (§1)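 ATX source: serum-free conditioned medium from MDA-MB-435 cells (24-30 h), with 20% ethylene glycol added, concentrated ~10-fold and exchanged into 50 mM Tris pH 7.4. Assay: FS-3 substrate 1 μM final, fatty-acid-free BSA 30 μM, Tris pH 8 buffer with Mg2+, Ca2+, K+ and NaCl. Read fluorescence at ex 485/em 538 nm every 5 min. % inhibition vs vehicle at 1 h, after no-medium background subtraction; mean ± SD, ≥3 wells.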

Autotaxin (Homo sapiens) [2] = target: Autotaxin (Homo sapiens) (UniProt Q13822); test: Activity of human autotaxin in human […] cells assessed as effect on enzyme-mediated of FS3 hydrolysis at 1 uM; procedure, shortened: as §1
Autotaxin (Homo sapiens) [3] = target: Autotaxin (Homo sapiens) (UniProt Q13822); test: Activity of human autotaxin in human […] cells assessed as effect on enzyme-mediated of FS3 hydrolysis at 10 uM; procedure, shortened: as §1

Compound | Activity (Autotaxin (Homo sapiens) [1]) [%] | Activity (Autotaxin (Homo sapiens) [2]) [%] | Activity (Autotaxin (Homo sapiens) [3]) [%]
CCCCCCCCC/C=C/CCCCCCCC(=O)OC[C@@H](O)COP(=O)(O)O | 90 | 23 | 2
CCCCCCCCC/C=C/CCCCCCCOP(=O)([O-])NCC[N+](C)(C)C | 93 | 89 | 74
CCCCCCCC/C=C\CCCCCCCCOP(=O)([O-])OCC[N+](C)(C)C | 105 | 59 | 8
CCCCCCCCCCCCCCCCCOC[C@@H](O)COP(=O)([O-])OCC[N+](C)(C)C | 100 | 89 | 49
CCCCCCCCCCCCCCOC[C@@H](O)COP(=O)([O-])CCC[N+](C)(C)C | 98 | 85 | 76
CCCCCCCCCCCCCCCCCCC(=O)OC[C@@H](O)COP(=O)([O-])OCC[N+](C)(C)C | 111 | 99 | 59
CCCCCCCCCCCCCCC(=O)OC[C@@H](O)COP(=O)([O-])OCC[N+](C)(C)C | 72 | 80 | 36
CCCCCCCCCCCCCCCCCCOP(=O)([O-])NCC[N+](C)(C)C | 86 | 74 | 29
CCCCCCCCCCOC[C@H](O)COP(=O)([O-])CCC[N+](C)(C)C | 97 | 96 | 89
CCCCCCCC/C=C\CCCCCCCCOP(=O)(O)OCC[N+](C)(C)C | 101 | 100 | 79
CCCCCCC(=O)OC[C@@H](O)COP(=O)([O-])OCC[N+](C)(C)C | 104 | 100 | 97
CCCCCCCCCCCCC(=O)OC[C@@H](O)COP(=O)([O-])OCC[N+](C)(C)C | 102 | 97 | 66
CCCCCCCCCCCCCCCCOP(=O)([O-])CCC[N+](C)(C)C | 97 | 94 | 91
CCCCCCCCCCCCCCCCC(=O)OC[C@@H](O)COP(=O)(O)O | 74 | 49 | 5
CCCCCCCCCCCCCCCCOP(=O)([O-])OCC[N+](C)(C)C | 114 | 113 | 92
CCCCCCCCCCCCCCCCCCC(=O)OC[C@@H](O)COP(=O)(O)O | 89 | 74 | 36
CCCCCCCCCCCCCCCCCCP(=O)([O-])OCC[N+](C)(C)C | 110 | 96 | 44
CCCCCCCCCCCCOC[C@@H](O)COP(=O)([O-])CCC[N+](C)(C)C | 99 | 96 | 89

Compound | Activity (Autotaxin (Homo sapiens) [1]) [%] | Activity (Autotaxin (Homo sapiens) [2]) [%] | Activity (Autotaxin (Homo sapiens) [3]) [%]
CCCCCCCCCCCCCCCCCCOC[C@H](O)COP(=O)([O-])CCC[N+](C)(C)C | 78 | 77 | 68
CCCCCCCCCCCCCCCCCCCOC[C@@H](O)COP(=O)([O-])OCC[N+](C)(C)C | 92 | 86 | 44
CCCCCCCCCCCCCCOC[C@H](O)COP(=O)([O-])CCC[N+](C)(C)C | 97 | 95 | 80
CCCCCCCCCCCCCCCCCCOC[C@@H](O)COP(=O)([O-])CCC[N+](C)(C)C | 81 | 89 | 76
CCCCCCCCCCCCCCCCOC[C@H](O)COP(=O)([O-])CCC[N+](C)(C)C | 82 | 86 | 76
CCCCCCCCC/C=C/CCCCCCCC(=O)OC[C@@H](O)COP(=O)([O-])OCC[N+](C)(C)C | 92 | 55 | 17
CCCCCCCCC(=O)OC[C@@H](O)COP(=O)([O-])OCC[N+](C)(C)C | 94 | 81 | 101
CCCCCCCCCCC(=O)OC[C@@H](O)COP(=O)([O-])OCC[N+](C)(C)C | 101 | 101 | 85
CCCCCCCCCCOC[C@@H](O)COP(=O)([O-])CCC[N+](C)(C)C | 101 | 95 | 103
CCCCCCCCCCCCCCCCOC[C@@H](O)COP(=O)([O-])CCC[N+](C)(C)C | 83 | 82 | 72
CCCCCCCCCCCCCCOP(=O)([O-])OCC[N+](C)(C)C | 110 | 112 | 91
CCCCCCCCCCCCOC[C@H](O)COP(=O)([O-])CCC[N+](C)(C)C | 98 | 95 | 87
CCCCCCCCCCCCCCOP(=O)([O-])CCC[N+](C)(C)C | 94 | 90 | 71
CCCCCCCCCCCCCCCCC(=O)OC[C@@H](O)COP(=O)([O-])OCC[N+](C)(C)C | 109 | 89 | 36
CCCCCCCCCCCCCCCCCCOP(=O)([O-])OCC[N+](C)(C)C | 114 | 116 | 102
CCCCCCCCCCCCCCOP(=O)([O-])NCC[N+](C)(C)C | 89 | 90 | 75
CCCCCCCCCCCCCCCCOP(=O)([O-])NCC[N+](C)(C)C | 81 | 81 | 77
